SMILES strings stand for the structures. Activity calls are given as the source filed them. The calls are words filed in the database; no cut-off is given here.

For the first test, the system named is Cavia porcellus. Nature of the test: Compound was evaluated in the guinea pig anaphylaxis test for in vivo activity; Inactive, treated 12/19, control 16/20. It counts as functional, organism-based.
Details: not given
As for `Cn1c(=O)c2[nH]cnc2n(C)c1=O`, the outcome was inactive.

The species named for another test is Homo sapiens. In words: Inhibitory activity against histamine release from antigen-challenged, sensitized human basophils. The class given is functional.
Details: not given
Summed up: (§1)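 Histamine release was induced by antigen challenge of sensitized human basophils in vitro. Compounds were first screened at a single concentration. Those reducing release by more than 50% went on to concentration-response testing to estimate IC50. Values are given with standard error and number of experiments.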
For the compound `C=CCn1nc(C)c2c(C)nc(CCC)n2c1=O`, the IC50 (usually the concentration needed to halve the response being measured) was above 48 µM.

The test is the same for the next values; noted with them: Homo sapiens.
In the case of `Cn1c(=O)c2nc[nH]c2n(C)c1=O.O` [THEOPHYLLINE], the IC50 was 335 µM.

For `CCCc1nc(C)c2c(C)nnc(O)n12`, the IC50 worked out at 14 µM.

For the compound `CCCc1nnc(O)n2c(CCC)nc(C)c12`, the IC50 was determined as 16 µM.

On to `CCCc1nc(C)c2c(CC)nnc(O)n12`, for which the IC50 came out at 15.6 µM.

On to `C=CCn1ncc2cnc(C)n2c1=S`, for which the IC50 is above 48 µM.

For `C=CCn1ncc2c(CC)ncn2c1=S`, the IC50 was above 48 µM.

In the case of `CCOC(=O)/C=C/CSc1nncc2cncn12`, the IC50 is above 48 µM.

Turning to `c1ccc(CNc2nncc3cncn23)cc1`, the IC50 was above 48 µM.

In the case of `COCc1ncc2n1C(NCCN(C)C)NN=C2NCCN(C)C` (configuration not stated), the IC50 is above 48 µM.

Consider `Cc1nnc(S)n2c(C)nc(C)c12`, for which the IC50 is above 48 µM.

Consider `C=CCn1ncc2cncn2c1=O`, for which the IC50 was above 48 µM.

For `Cc1nc(C)n2c(=O)n(C)ncc12`, the IC50 was above 48 µM.

On to `CCc1nnc(S)n2c(C(C)CC)nc(C)c12` (configuration not stated), for which the IC50 was above 48 µM.

With `Cc1nc(C(C)(C)C)n2c(O)nncc12`, the IC50 is 31 µM.

On to `CSc1nncc2cnc(C)n12`, for which the IC50 was above 48 µM.

Consider `CCCc1nc(C)c2c(C(C)C)nnc(SC)n12`, for which the IC50 is above 48 µM.

In the case of `CCCc1nnc(O)n2c(C)nc(C)c12`, the IC50 was above 48 µM.

Consider `CCCc1ncn2c(O)nncc12`, for which the IC50 is above 48 µM.

Take `Cc1nc(C)n2c(S)nncc12`: the IC50 was above 48 µM.

On to `Oc1nnc(Br)c2c(Br)nc(Br)n12`, for which the IC50 came out at 27 µM.

For `COCc1nc(Br)c2cnnc(O)n12`, the IC50 was above 48 µM.

As to `C=CCSc1nncc2cnc(CCC)n12`, the IC50 is above 48 µM.

Take `Oc1nncc2cnc(Cc3ccccc3)n12`: the IC50 is above 48 µM.

`COCc1nc(C)c2c(C)nnc(O)n12`: the IC50 is above 48 µM.

As to `C=C=Cn1nc(C)c2c(C)nc(CCC)n2c1=O`, the IC50 was above 48 µM.

With `C=CCn1ncc2c(C)ncn2c1=O`, the IC50 was above 48 µM.

Turning to `C=CCn1nc(CCC)c2c(C)nc(CCC)n2c1=O`, the IC50 is 29 µM.

For `C=CCn1nc(C)c2c(C)nc(CCC)n2c1=O`, the IC50 was determined as 69 µM.

Take `CN1CCN(c2nncc3cncn23)CC1`: the half-maximal inhibitory concentration (IC50) was above 48 µM.

For `Cc1ncc2cnnc(O)n12`, the IC50 is above 48 µM.

Consider `CCCCc1nnc(O)n2c(CCC)nc(C)c12`, for which the IC50 was above 48 µM.

As to `C=CCn1ncc2cnc(-c3ccc(OC)cc3)n2c1=O`, the IC50 was above 48 µM.

Turning to `CCc1nnc(O)n2c(CC)nc(C)c12`, the IC50 amounted to 24 µM.

Consider `Cc1nc(Cc2ccccc2)n2c(O)nncc12`, for which the IC50 is above 48 µM.

Regarding `CCCC1NN=C(SC)n2c1cnc2C` (configuration not stated), the IC50 was above 48 µM.

Take `CN(C)CCNc1nncc2cncn12`: the IC50 was above 48 µM.

On to `C=CCSc1nncc2c(C)nc(C)n12`, for which the IC50 amounted to 59 µM.

On to `c1coc(CNc2nncc3cncn23)c1`, for which the IC50 is above 48 µM.

On to `C=CCn1ncc2cnc(Cc3ccccc3)n2c1=O`, for which the IC50 is above 48 µM.

As to `CNc1nncc2cncn12`, the IC50 was above 48 µM.

With `Cc1nc(C(C)C)n2c(O)nncc12`, the IC50 was above 48 µM.

Regarding `c1nc(Nc2nncc3cncn23)n[nH]1`, the IC50 is 46 µM.

Take `Cc1ncc2cnnc(S)n12`: the IC50 was above 48 µM.

In the case of `CCc1nc(C)c2cnnc(SC)n12`, the IC50 was above 48 µM.

Turning to `CCCc1nnc(SC)n2c(CCC)nc(C)c12`, the IC50 was above 48 µM.

As to `C=CCn1ncc2cnc(COC)n2c1=O`, the IC50 is above 48 µM.

In the case of `CCc1nnc(O)n2c(C)nc(C)c12`, the IC50 is above 48 µM.

Consider `CSc1nncc2c(C(C)C)ncn12`, for which the IC50 was above 48 µM.

For `COCc1ncc2cnnc(O)n12`, the IC50 is above 48 µM.

In the case of `CCCc1nc(C)c2cnn(CC(=O)OCC)c(=O)n12`, the IC50 was above 48 µM.

With `CCOC(=O)Cn1ncc2c(C)ncn2c1=O`, the IC50 was above 48 µM.

As to `C=CCn1ncc2c(CCC)ncn2c1=O`, the IC50 is above 48 µM.

In the case of `c1ccc(-c2cn[nH]c2Nc2nncc3cncn23)cc1`, the IC50 came out at 10 µM.

Take `CCc1ncn2c(S)nncc12`: the IC50 was above 48 µM.

For `CC(C)c1ncn2c(S)nncc12`, the IC50 is above 48 µM.

The species entered for another test is Homo sapiens. In words: Inhibitory activity against histamine release from antigen-challenged, sensitized human basophils; Fluorescent compound, obscuring the histamine assay. It counts as functional.
Details: not given
Summed up: as §1
Take `Cc1nnc(O)n2c(C)nc(C)c12`: the IC50 result is “Fluoroescent compound, obscuring the histamine assay”.

Another test is filed under the species Mus musculus. In words: Effective dose in mouse PCA test. The class given is functional.
Details: not given
The method, boiled down: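 Female CFW mice were passively sensitized with 50 µL of diluted homologous IgE-containing serum iv. Two days later compound was given po, 1 h before iv ovalbumin antigen plus Evans Blue dye. Mice were killed after 20 min, and each lesion area was scored as the product of two normal diameters.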
Consider `Cn1c(=O)c2nc[nH]c2n(C)c1=O.O` [THEOPHYLLINE], for which it took a dose of 140 mg/kg to reach the 50% effect level (ED50).

`CCCc1nc(C)c2c(C)nnc(O)n12`: the ED50 (commonly the dose at which the effect has come halfway, by size or by number of responders) was found to be 109 mg/kg.

Turning to `CCCc1nnc(O)n2c(CCC)nc(C)c12`, it took a dose of 114 mg/kg to reach the 50% effect level (ED50).

Take `CCCc1nc(C)c2c(CC)nnc(O)n12`: the ED50 is 146 mg/kg.
